Reference: ChEMBL document CHEMBL4014314, “Rational Design of Bisubstrate-Type Analogues as Inhibitors of DNA Methyltransferases in Cancer Cells” (J Med Chem, 2017)

Assays:
[1] = biological target: T1, DNA (cytosine-5)-methyltransferase 3A (Homo sapiens, UniProt Q9Y6K1); assay: Inhibition of human DNMT3A catalytic domain using AdoMet assessed as reduction of methylation in 5'-biotin/3' 6-carboxyfluorescein labeled DNA duplex at CpG site at 32 uM after 1 hr by fluorescence assay relative to control
[2] = biological target: T2, DNA (cytosine-5)-methyltransferase 1 (Homo sapiens, UniProt P26358); assay: Inhibition of full length His-tagged human DNMT1 using SAM/[methyl-3H]SAM assessed as reduction of methylation in biotinylated hemimethylated DNA duplex at 32 uM after 1 hr by scintillation counting method relative to control
[3] = biological target: T1, DNA (cytosine-5)-methyltransferase 3A; assay: Inhibition of human DNMT3A catalytic domain using AdoMet assessed as reduction of methylation in 5'-biotin/3' 6-carboxyfluorescein labeled DNA duplex at CpG site at 10 uM after 1 hr by fluorescence assay relative to control
[4] = biological target: T2, DNA (cytosine-5)-methyltransferase 1; assay: Inhibition of full length His-tagged human DNMT1 using SAM/[methyl-3H]SAM assessed as reduction of methylation in biotinylated hemimethylated DNA duplex at 100 uM after 1 hr by scintillation counting method relative to control
[5] = biological target: T1, DNA (cytosine-5)-methyltransferase 3A; assay: Inhibition of human DNMT3A catalytic domain using AdoMet assessed as reduction of methylation in 5'-biotin/3' 6-carboxyfluorescein labeled DNA duplex at CpG site after 1 hr by fluorescence assay
In short: (§1)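 Human full-length DNMT1 and catalytic DNMT3A tested for methylation of a DNA duplex; the paper gives assay details elsewhere. EC50 from a sigmoid dose-response fit with variable Hill slope; reported as median with SE from at least two independent experiments for DNMT1 and three for DNMT3A; DNMT3A curves run in technical duplicates.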

[6] = biological target: T2, DNA (cytosine-5)-methyltransferase 1; assay: Inhibition of full length His-tagged human DNMT1 using SAM/[methyl-3H]SAM assessed as reduction of methylation in biotinylated hemimethylated DNA duplex after 1 hr by scintillation counting method; in short: as §1

T2 sequence (P26358 whole entry, the tested form may be a part): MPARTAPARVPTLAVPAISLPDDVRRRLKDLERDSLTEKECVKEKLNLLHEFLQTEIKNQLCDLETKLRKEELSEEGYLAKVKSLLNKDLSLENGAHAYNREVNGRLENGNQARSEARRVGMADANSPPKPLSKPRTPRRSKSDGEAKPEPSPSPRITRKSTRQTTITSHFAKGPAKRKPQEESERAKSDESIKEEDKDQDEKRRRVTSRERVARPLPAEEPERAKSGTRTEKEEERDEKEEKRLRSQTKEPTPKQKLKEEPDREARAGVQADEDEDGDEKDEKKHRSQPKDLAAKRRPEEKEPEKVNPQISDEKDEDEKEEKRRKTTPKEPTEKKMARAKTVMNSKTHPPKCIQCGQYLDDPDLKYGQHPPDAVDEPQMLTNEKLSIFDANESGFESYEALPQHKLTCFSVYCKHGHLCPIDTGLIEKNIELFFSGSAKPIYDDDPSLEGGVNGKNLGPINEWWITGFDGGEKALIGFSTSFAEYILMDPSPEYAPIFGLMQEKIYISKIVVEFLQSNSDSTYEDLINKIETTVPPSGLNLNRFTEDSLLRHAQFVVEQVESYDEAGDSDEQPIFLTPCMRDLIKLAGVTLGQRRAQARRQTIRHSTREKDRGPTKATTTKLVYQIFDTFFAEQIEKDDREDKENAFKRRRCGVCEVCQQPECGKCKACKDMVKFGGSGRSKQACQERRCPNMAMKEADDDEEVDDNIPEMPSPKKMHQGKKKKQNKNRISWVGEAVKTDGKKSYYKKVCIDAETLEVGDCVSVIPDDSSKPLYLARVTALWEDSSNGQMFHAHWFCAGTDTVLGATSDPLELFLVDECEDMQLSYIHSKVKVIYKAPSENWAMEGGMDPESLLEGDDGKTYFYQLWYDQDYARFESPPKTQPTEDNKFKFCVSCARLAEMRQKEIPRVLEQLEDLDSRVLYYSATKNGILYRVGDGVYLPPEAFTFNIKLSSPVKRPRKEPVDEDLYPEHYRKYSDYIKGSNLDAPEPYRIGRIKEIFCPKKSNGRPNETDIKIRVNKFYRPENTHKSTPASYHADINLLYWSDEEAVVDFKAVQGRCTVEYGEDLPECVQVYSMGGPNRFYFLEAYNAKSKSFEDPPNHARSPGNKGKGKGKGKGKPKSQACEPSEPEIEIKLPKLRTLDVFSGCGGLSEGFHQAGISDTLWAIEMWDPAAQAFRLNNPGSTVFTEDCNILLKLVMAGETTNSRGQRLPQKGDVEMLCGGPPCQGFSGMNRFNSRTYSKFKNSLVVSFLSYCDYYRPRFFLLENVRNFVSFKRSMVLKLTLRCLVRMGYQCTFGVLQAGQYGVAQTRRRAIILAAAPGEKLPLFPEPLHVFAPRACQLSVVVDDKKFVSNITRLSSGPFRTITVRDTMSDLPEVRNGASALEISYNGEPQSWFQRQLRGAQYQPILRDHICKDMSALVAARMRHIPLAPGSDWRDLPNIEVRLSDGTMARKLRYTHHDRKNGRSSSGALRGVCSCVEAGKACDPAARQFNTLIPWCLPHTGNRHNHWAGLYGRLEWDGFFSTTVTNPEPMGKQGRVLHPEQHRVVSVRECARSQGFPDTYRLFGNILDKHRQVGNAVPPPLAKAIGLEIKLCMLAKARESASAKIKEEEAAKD
T1 sequence (Q9Y6K1 whole entry, looked up, the tested form may be a part): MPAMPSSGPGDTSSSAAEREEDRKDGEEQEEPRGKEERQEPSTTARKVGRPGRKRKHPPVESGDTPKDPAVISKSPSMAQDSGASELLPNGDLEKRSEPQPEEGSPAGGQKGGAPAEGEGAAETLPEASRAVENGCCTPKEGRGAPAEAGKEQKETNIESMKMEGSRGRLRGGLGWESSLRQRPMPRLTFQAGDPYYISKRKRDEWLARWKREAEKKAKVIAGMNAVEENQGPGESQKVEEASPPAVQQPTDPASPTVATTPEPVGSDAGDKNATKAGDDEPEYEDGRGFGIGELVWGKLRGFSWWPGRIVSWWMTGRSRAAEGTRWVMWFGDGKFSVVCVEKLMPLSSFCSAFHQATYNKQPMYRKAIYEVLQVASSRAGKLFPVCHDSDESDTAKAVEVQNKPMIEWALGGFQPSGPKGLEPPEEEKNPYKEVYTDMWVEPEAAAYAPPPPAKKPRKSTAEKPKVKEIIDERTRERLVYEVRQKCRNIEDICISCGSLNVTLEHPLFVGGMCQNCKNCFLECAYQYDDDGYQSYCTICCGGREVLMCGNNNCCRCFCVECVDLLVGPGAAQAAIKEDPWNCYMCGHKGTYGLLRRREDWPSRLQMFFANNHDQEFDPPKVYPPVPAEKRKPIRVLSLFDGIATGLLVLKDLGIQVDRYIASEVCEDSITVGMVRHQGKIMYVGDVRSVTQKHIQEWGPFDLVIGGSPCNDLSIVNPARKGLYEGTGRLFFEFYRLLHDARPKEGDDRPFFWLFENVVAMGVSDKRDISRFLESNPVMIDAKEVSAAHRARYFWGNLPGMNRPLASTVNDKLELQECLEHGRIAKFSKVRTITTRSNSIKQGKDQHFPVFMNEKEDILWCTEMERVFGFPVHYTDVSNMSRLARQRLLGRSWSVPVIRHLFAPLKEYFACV

| SMILES | inhibition [1] [%] | inhibition [2] [%] | inhibition [3] [%] | inhibition [4] [%] | EC50 [5] [µM] | EC50 [6] [µM] |
| --- | --- | --- | --- | --- | --- | --- |
| c1ccc(CCCNc2ncnc3cc(OCC4CCN(CCNc5ccc6ncccc6c5)CC4)ccc23)cc1 | 60 | 0 | 47 | 16 |  |  |
| Nc1ccc(CCNc2ncnc3cc(OCC4CCN(CCNc5ccnc6ccccc56)CC4)ccc23)cc1 | 96 | 59 | 68 | 97 |  |  |
| COc1ccc2c(NCCN3CCC(COc4ccc5c(NCCCc6ccccc6)ncnc5c4)CC3)ccnc2c1 | 80 | 35 | 70 | 90 |  |  |
| Cc1cc(NCCN2CCC(COc3ccc4c(NCCCc5ccccc5)ncnc4c3)CC2)c2cccc(C)c2n1 | 82 | 33 | 81 | 99 |  |  |
| c1ccc(CCCNc2ncnc3cc(OCC4CCN(CCNc5cncc6ccccc56)CC4)ccc23)cc1 | 49 | 0 | 35 | 0 |  |  |
| Clc1ccc(CCNc2ncnc3cc(OCC4CCN(CCNc5ccnc6ccccc56)CC4)ccc23)cc1 | 100 | 75 | 88 | 97 | 1.2 | 26 |
| c1ccc(CCCNc2ncnc3cc(OCC4CCN(CCNc5cnc6ccccc6c5)CC4)ccc23)cc1 | 45 | 0 | 38 | 12 |  |  |
| c1ccc(CCNc2ncnc3cc(OCC4CCN(CCNc5ccnc6ccccc56)CC4)ccc23)cc1 | 99 | 38 | 80 | 98 | 4.9 | 32 |
| c1ccc(CCCNc2ncnc3cc(OCCCNCCNc4ccnc5ccccc45)ccc23)cc1 | 85 | 0 | 59 | 90 |  |  |
| c1ccc(CCCNc2ncnc3cc(OCC4CCN(CCNc5ccncc5)CC4)ccc23)cc1 | 72 |  | 47 | 34 |  |  |
| CN(CCN1CCC(COc2ccc3c(NCCCc4ccccc4)ncnc3c2)CC1)c1ccnc2ccccc12 | 66 | 10 | 53 | 57 |  |  |
| c1ccc(CNc2ncnc3cc(OCC4CCN(CCNc5ccnc6ccccc56)CC4)ccc23)cc1 | 81 | 22 | 43 | 26 |  |  |
| c1ccc(CN2CCN(CCNc3ncnc4cc(OCC5CCN(CCNc6ccnc7ccccc67)CC5)ccc34)CC2)cc1 | 88 | 0 | 62 | 71 |  |  |
| O=[N+]([O-])c1ccc(CCNc2ncnc3cc(OCC4CCN(CCNc5ccnc6ccccc56)CC4)ccc23)cc1 | 74 | 0 | 54 | 72 |  |  |
| Cc1cc(NCCN2CCC(COc3ccc4c(NCCCc5ccccc5)ncnc4c3)CC2)c2ccccc2n1 | 100 | 83 | 89 | 100 | 2.1 | 24 |
| c1ccc(CCCNc2ncnc3cc(OCC4CCN(CCNc5cccc6cnccc56)CC4)ccc23)cc1 | 0 | 0 | 0 | 0 |  |  |
| c1ccc(CCCNc2ncnc3cc(OCCN4CCN(CCNc5ccnc6ccccc56)CC4)ccc23)cc1 | 67 | 0 | 37 | 83 |  |  |
| c1ccc(CCCNc2ncnc3cc(OCC4CCN(CCNc5cccc6ncccc56)CC4)ccc23)cc1 | 60 | 0 | 50 | 0 |  |  |
| c1ccc2c(CCCNc3ncnc4cc(OCC5CCN(CCNc6ccnc7ccccc67)CC5)ccc34)cccc2c1 | 60 | 100 | 96 | 100 | 1.9 | 16 |
| c1ccc(CCCNc2ncnc3cc(OCC4CCN(CCNc5ccc6ccccc6c5)CC4)ccc23)cc1 | 0 | 0 | 0 | 0 |  |  |
| c1ccc(CCCNc2ncnc3cc(OCC4CCN(c5ccnc6ccccc56)CC4)ccc23)cc1 | 0 | 0 | 0 | 6 |  |  |
| CCCNc1ncnc2cc(OCC3CCN(CCNc4ccnc5ccccc45)CC3)ccc12 | 69 | 0 | 28 | 95 |  |  |
| COCn1ccc(NCCN2CCC(COc3ccc4c(NCCCc5ccccc5)ncnc4c3)CC2)nc1=O | 44 | 0 | 10 | 11 |  |  |

| SMILES | inhibition [1] [%] | inhibition [2] [%] | inhibition [3] [%] | inhibition [4] [%] | EC50 [5] [µM] | EC50 [6] [µM] |
| --- | --- | --- | --- | --- | --- | --- |
| COCn1ccc(NCCNCCCOc2ccc3c(NCCCc4ccccc4)ncnc3c2)nc1=O | 0 | 0 | 0 | 0 |  |  |
| O=c1c2ccc(OCC3CCN(CCNc4ccnc5ccccc45)CC3)cc2ncn1CCCc1ccccc1 | 99 | 0 | 65 | 90 |  |  |
| Nc1ccc(NCCN2CCC(COc3ccc4c(NCCCc5ccccc5)ncnc4c3)CC2)cc1 | 65 | 0 | 37 | 0 |  |  |
| FC(F)(F)c1ccc2c(NCCN3CCC(COc4ccc5c(NCCCc6ccccc6)ncnc5c4)CC3)ccnc2c1 | 0 | 0 | 0 | 48 |  |  |
| Oc1cc2nccc(NCCN3CCC(COc4ccc5c(NCCCc6ccccc6)ncnc5c4)CC3)c2cc1O | 93 | 36 | 66 | 81 |  |  |
| Oc1ccc2c(NCCN3CCC(COc4ccc5c(NCCCc6ccccc6)ncnc5c4)CC3)ccnc2c1 | 72 | 0 | 74 | 59 |  |  |
| CC(C)c1ccc(CCNc2ncnc3cc(OCC4CCN(CCNc5ccnc6ccccc56)CC4)ccc23)cc1 | 83 | 0 | 53 | 8 |  |  |
| Cn1ccc2cc(NCCN3CCC(COc4ccc5c(NCCCc6ccccc6)ncnc5c4)CC3)ccc21 | 90 | 21 | 74 | 50 |  |  |
| FC(F)(F)c1cc(NCCN2CCC(COc3ccc4c(NCCCc5ccccc5)ncnc4c3)CC2)c2ccccc2n1 | 0 | 0 | 0 | 13 |  |  |
| CN(C)c1ccc(NCCN2CCC(COc3ccc4c(NCCCc5ccccc5)ncnc4c3)CC2)c2ccccc12 | 77 | 8 | 66 | 15 |  |  |
| COc1cc2nccc(NCCN3CCC(COc4ccc5c(NCCCc6ccccc6)ncnc5c4)CC3)c2cc1OC | 95 | 57 | 95 | 81 | 1.4 | 30 |
| Cc1cc(Nc2ccc(NC(=O)c3ccc(Nc4ccnc5ccccc45)cc3)cc2)nc(N)n1 | 72 |  | 70 |  |  |  |
| c1ccc(CN2CCC(Nc3ncnc4cc(OCC5CCN(CCNc6ccnc7ccccc67)CC5)ccc34)CC2)cc1 | 93 | 65 | 72 | 81 |  |  |
| Nc1ncnc2cc(OCC3CCN(CCNc4ccnc5ccccc45)CC3)ccc12 | 68 | 0 | 16 | 99 |  |  |
| Cc1cc(NCCN2CCC(COc3ccc4c(NCCCc5ccccc5)ncnc4c3)CC2)ccn1 | 58 | 13 | 26 | 55 |  |  |
| c1ccc(NCCNc2ncnc3cc(OCC4CCN(CCNc5ccnc6ccccc56)CC4)ccc23)cc1 | 95 | 61 | 76 | 93 | 6.8 | 73 |
| Fc1ccc2nccc(NCCN3CCC(COc4ccc5c(NCCCc6ccccc6)ncnc5c4)CC3)c2c1 | 82 | 0 | 0 | 79 |  |  |
| Clc1ccccc1CCNc1ncnc2cc(OCC3CCN(CCNc4ccnc5ccccc45)CC3)ccc12 | 100 | 42 | 10 | 97 |  |  |
| NS(=O)(=O)c1ccc(CCNc2ncnc3cc(OCC4CCN(CCNc5ccnc6ccccc56)CC4)ccc23)cc1 | 93 | 59 | 0 | 100 |  |  |
| Clc1ccc2c(NCCN3CCC(COc4ccc5c(NCCCc6ccccc6)ncnc5c4)CC3)ccnc2c1 | 62 | 33 | 70 | 79 |  |  |
| Clc1cccc(CCNc2ncnc3cc(OCC4CCN(CCNc5ccnc6ccccc56)CC4)ccc23)c1 | 98 | 0 | 84 | 97 | 1 |  |
| COc1ccc(CCNc2ncnc3cc(OCC4CCN(CCNc5ccnc6ccccc56)CC4)ccc23)cc1 | 100 | 82 | 82 | 100 | 3.4 | 27 |
